Laboratory results: ChEMBL document CHEMBL3272207, “Structure-activity relationship in cinnamamides. 2. Synthesis and pharmacological evaluation of some (E)- and (Z)-N-alkyl-alpha, beta-dimethylcinnamamides substituted on the phenyl group” (J Med Chem, 1977)
The source made the active and inactive calls. The rule behind the calls is not given here.

Tests used:
Mus musculus [1] = assay: Behavioral toxicity in po dosed albino Icem-CET (SPF Caw) mouse assessed as tremors by Irwin's test; type: organism-based; details: in vivo
[2] = Behavioral toxicity in po dosed albino Icem-CET (SPF Caw) mouse measured up to 7 days by Irwin's test; type: organism-based; details: in vivo
Mus musculus [3] = assay: Behavioral toxicity in po dosed albino Icem-CET (SPF Caw) mouse assessed as positional passivity by Irwin's test; type: organism-based; details: in vivo
Mus musculus [4] = assay: Behavioral toxicity in po dosed albino Icem-CET (SPF Caw) mouse assessed as reduction in locomotor activity by Irwin's test; type: organism-based; details: in vivo
Mus musculus [5] = assay: Anticonvulsant activity in po dosed albino Icem-CET (SPF Caw) mouse assessed as inhibition of pentylenetetrazole-induced maximal extensor seizures compound administered 30 mins prior challenge; type: functional
Summary of the method: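 Pentylenetetrazole antagonism in male Icem-CET (SPF Caw) mice, 17-22 g, fasted 9 h. Compound in 0.5% Methocel was given by gavage (0.2 ml/10 g) at 4-5 doses, 20 mice per dose, 30 min before pentylenetetrazole 130 mg/kg ip. Prevention of maximal extensor seizures was scored. ED50 was calculated by probit analysis, with fiducial limits at p = 0.05.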

Mus musculus [6] = assay: Behavioral toxicity in albino Icem-CET (SPF Caw) mouse assessed as tremors at 25 to 800 mg/kg, po by Irwin's test; type: organism-based; design: dose 25-800 mg/kg, route oral; details: in vivo
Mus musculus [7] = assay: Behavioral toxicity in albino Icem-CET (SPF Caw) mouse assessed as clonic type convulsion at 25 to 800 mg/kg, po by Irwin's test; type: organism-based; design: dose 25-800 mg/kg, route oral; details: in vivo
Mus musculus [8] = assay: Anticonvulsant activity in albino Icem-CET (SPF Caw) mouse assessed as inhibition of pentylenetetrazole-induced maximal extensor seizures at 100 mg/kg, po administered 30 mins prior challenge; type: functional, organism-based; design: dose 100 mg/kg
Summary of the method: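 Single-dose screen at 100 mg/kg by gavage in 0.5% Methocel in fasted male Icem-CET (SPF Caw) mice, 17-22 g. Dosing was 30 min before pentylenetetrazole 130 mg/kg ip, and prevention of maximal extensor seizures was scored.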

Mus musculus [9] = assay: Toxicity in po dosed albino Icem-CET (SPF Caw) mouse assessed as impairment of pinna by Irwin's test; type: organism-based; details: in vivo
Mus musculus [10] = assay: Toxicity in po dosed albino Icem-CET (SPF Caw) mouse assessed as impairment of corneal reflexes by Irwin's test; type: organism-based, Cornea; details: in vivo
Mus musculus [11] = assay: Toxicity in po dosed albino Icem-CET (SPF Caw) mouse assessed as clonic type convulsion by Irwin's test; type: organism-based; details: in vivo
Summary of the method: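 Irwin test in fasted (9 h) male Icem-CET (SPF Caw) mice, 17-22 g. Oral gavage of a 0.5% Methocel suspension at screening doses of 25-800 mg/kg. Clonic-type convulsions were scored as the minimum effective dose.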

Mus musculus [12] = assay: Behavioral toxicity in albino Icem-CET (SPF Caw) mouse assessed as positional passivity at 25 to 800 mg/kg, po by Irwin's test; type: organism-based; design: dose 25-800 mg/kg, route oral; details: in vivo

## C/C(C(=O)NC1CC1)=C(/C)c1ccc(Cl)cc1
Mus musculus [1]
  ED50: 150 mg/kg
[2]
  LD50 at 168 h: 300 mg/kg
Mus musculus [3]
  ED50: > 800 mg/kg
Mus musculus [4]
  ED50: 350 mg/kg

## C=CCNC(=O)/C(C)=C(\C)c1ccc(Cl)cc1
Mus musculus [1]
  ED50: 70 mg/kg
[2]
  LD50 at 168 h: 300 mg/kg
Mus musculus [3]
  ED50: 90 mg/kg
Mus musculus [4]
  ED50: 70 mg/kg

## C=CCNC(=O)/C(C)=C(\C)c1ccc(C)cc1
Mus musculus [1]
  ED50: 150 mg/kg
Mus musculus [5]
  ED50: 78 mg/kg
[2]
  LD50 at 168 h: 600 mg/kg
Mus musculus [3]
  ED50: 170 mg/kg
Mus musculus [4]
  ED50: 100 mg/kg

## C/C(C(=O)NC1CC1)=C(\C)c1ccc(C)cc1
[2]
  LD50 at 168 h: > 800 mg/kg
Mus musculus [6]
  Activity: Non-toxic
Mus musculus [7]
  Activity: Non-toxic
Mus musculus [8]
  Activity: inactive
Mus musculus [3]
  ED50: 500 mg/kg
Mus musculus [4]
  ED50: 280 mg/kg

## COc1ccc(/C(C)=C(\C)C(=O)NC2CC2)cc1
Mus musculus [1]
  ED50: 250 mg/kg
[2]
  LD50 at 168 h: > 800 mg/kg
Mus musculus [8]
  Activity: inactive
Mus musculus [3]
  ED50: 300 mg/kg
Mus musculus [4]
  ED50: 250 mg/kg

## C#CCNC(=O)/C(C)=C(\C)c1ccc(F)cc1
Mus musculus [1]
  ED50: 100 mg/kg
Mus musculus [5]
  ED50: 22.8 mg/kg
[2]
  LD50 at 168 h: 240 mg/kg
Mus musculus [9]
  Activity: Toxic
Mus musculus [3]
  ED50: 200 mg/kg
Mus musculus [4]
  ED50: 100 mg/kg
Mus musculus [10]
  Activity: Toxic

## C/C(C(=O)NC1CC1)=C(\C)c1ccccc1
Mus musculus [1]
  ED50: 300 mg/kg
Mus musculus [11]
  MED: 400 mg/kg
[2]
  LD50 at 168 h: 600 mg/kg
Mus musculus [8]
  Activity: inactive
Mus musculus [12]
  Activity: Non-toxic
Mus musculus [4]
  ED50: 400 mg/kg

## C/C(C(=O)NC1CC1)=C(/C)c1ccccc1
Mus musculus [1]
  ED50: 150 mg/kg
[2]
  LD50 at 168 h: 500 mg/kg
Mus musculus [3]
  ED50: 250 mg/kg
Mus musculus [4]
  ED50: 100 mg/kg

## COc1cc(/C(C)=C(\C)C(=O)NC2CC2)cc(OC)c1OC
Mus musculus [1]
  ED50: > 800 mg/kg
[2]
  LD50 at 168 h: > 800 mg/kg
Mus musculus [8]
  Activity: inactive
Mus musculus [3]
  ED50: > 800 mg/kg
Mus musculus [4]
  ED50: 320 mg/kg

## C#CCNC(=O)/C(C)=C(\C)c1cc(OC)c(OC)c(OC)c1
Mus musculus [1]
  ED50: 150 mg/kg
Mus musculus [5]
  ED50: 53.1 mg/kg
[2]
  LD50 at 168 h: 500 mg/kg
Mus musculus [3]
  ED50: 300 mg/kg
Mus musculus [4]
  ED50: 160 mg/kg

## C#CCNC(=O)/C(C)=C(\C)c1ccc(OC)cc1
Mus musculus [1]
  ED50: 150 mg/kg
Mus musculus [5]
  ED50: 112 mg/kg
[2]
  LD50 at 168 h: > 800 mg/kg
Mus musculus [3]
  ED50: 400 mg/kg
Mus musculus [4]
  ED50: 150 mg/kg

## COc1ccc(/C(C)=C(/C)C(=O)NC2CC2)cc1
Mus musculus [1]
  ED50: 300 mg/kg
Mus musculus [11]
  MED: 400 mg/kg
[2]
  LD50 at 168 h: 450 mg/kg
Mus musculus [8]
  Activity: inactive
Mus musculus [12]
  Activity: Non-toxic
Mus musculus [4]
  ED50: 300 mg/kg

## C=CCNC(=O)/C(C)=C(/C)c1ccccc1
Mus musculus [1]
  ED50: 400 mg/kg
Mus musculus [11]
  MED: 400 mg/kg
[2]
  LD50 at 168 h: 600 mg/kg
Mus musculus [8]
  Activity: inactive
Mus musculus [12]
  Activity: Non-toxic
Mus musculus [4]
  ED50: 550 mg/kg

## C=CCNC(=O)/C(C)=C(/C)c1ccc(OC)cc1
Mus musculus [1]
  ED50: 400 mg/kg
Mus musculus [11]
  MED: 400 mg/kg
[2]
  LD50 at 168 h: 400 mg/kg
Mus musculus [8]
  Activity: inactive
Mus musculus [12]
  Activity: Non-toxic
Mus musculus [4]
  ED50: 280 mg/kg

## C#CCNC(=O)/C(C)=C(\C)c1ccc(Br)cc1
Mus musculus [1]
  ED50: 150 mg/kg
Mus musculus [5]
  ED50: 18.4 mg/kg
[2]
  LD50 at 168 h: 300 mg/kg
Mus musculus [3]
  ED50: 500 mg/kg
Mus musculus [4]
  ED50: 180 mg/kg

## C/C(C(=O)NC1CC1)=C(\C)c1ccc(Br)cc1
[2]
  LD50 at 168 h: 600 mg/kg
Mus musculus [6]
  Activity: Non-toxic
Mus musculus [7]
  Activity: Non-toxic
Mus musculus [3]
  ED50: 450 mg/kg
Mus musculus [4]
  ED50: 300 mg/kg

## C=CCNC(=O)/C(C)=C(\C)c1ccccc1
Mus musculus [1]
  ED50: 250 mg/kg
[2]
  LD50 at 168 h: 550 mg/kg
Mus musculus [3]
  ED50: 300 mg/kg
Mus musculus [4]
  ED50: 130 mg/kg

## C=CCNC(=O)/C(C)=C(/C)c1ccc(Cl)cc1
Mus musculus [1]
  ED50: 400 mg/kg
Mus musculus [11]
  MED: 400 mg/kg
[2]
  LD50 at 168 h: 600 mg/kg
Mus musculus [8]
  Activity: inactive
Mus musculus [3]
  ED50: 280 mg/kg
Mus musculus [4]
  ED50: 180 mg/kg

## C#CCNC(=O)/C(C)=C(\C)c1ccc(C)cc1
Mus musculus [1]
  ED50: 150 mg/kg
Mus musculus [5]
  ED50: 86.4 mg/kg
[2]
  LD50 at 168 h: > 800 mg/kg
Mus musculus [3]
  ED50: 200 mg/kg
Mus musculus [4]
  ED50: 120 mg/kg

## C/C(C(=O)NC1CC1)=C(/C)c1ccc(C)cc1
Mus musculus [1]
  ED50: 150 mg/kg
[2]
  LD50 at 168 h: > 800 mg/kg
Mus musculus [8]
  Activity: inactive
Mus musculus [3]
  ED50: 300 mg/kg
Mus musculus [4]
  ED50: 110 mg/kg

## C=CCNC(=O)/C(C)=C(/C)c1ccc(C)cc1
Mus musculus [1]
  ED50: 400 mg/kg
Mus musculus [11]
  MED: 400 mg/kg
[2]
  LD50 at 168 h: > 800 mg/kg
Mus musculus [8]
  Activity: inactive
Mus musculus [12]
  Activity: Non-toxic
Mus musculus [4]
  ED50: 280 mg/kg

## C/C(C(=O)NC1CC1)=C(/C)c1ccc(F)cc1
Mus musculus [1]
  ED50: 70 mg/kg
Mus musculus [5]
  ED50: 25 mg/kg
[2]
  LD50 at 168 h: 300 mg/kg
Mus musculus [9]
  Activity: Toxic
Mus musculus [3]
  ED50: 200 mg/kg
Mus musculus [4]
  ED50: 110 mg/kg
Mus musculus [10]
  Activity: Toxic

## C=CCNC(=O)/C(C)=C(\C)c1ccc(Br)cc1
Mus musculus [1]
  ED50: 500 mg/kg
Mus musculus [5]
  ED50: 33.7 mg/kg
[2]
  LD50 at 168 h: 600 mg/kg
Mus musculus [3]
  ED50: 500 mg/kg
Mus musculus [4]
  ED50: 120 mg/kg

## C=CCNC(=O)/C(C)=C(\C)c1cc(OC)c(OC)c(OC)c1
Mus musculus [1]
  ED50: 190 mg/kg
[2]
  LD50 at 168 h: 600 mg/kg
Mus musculus [8]
  Activity: inactive
Mus musculus [3]
  ED50: 280 mg/kg
Mus musculus [4]
  ED50: 110 mg/kg

## C/C(C(=O)NC1CC1)=C(\C)c1ccc(Cl)cc1
Mus musculus [1]
  ED50: 600 mg/kg
[2]
  LD50 at 168 h: 450 mg/kg
Mus musculus [7]
  Activity: Non-toxic
Mus musculus [12]
  Activity: Non-toxic
Mus musculus [4]
  ED50: 170 mg/kg

## C=CCNC(=O)/C(C)=C(\C)c1ccc(OC)cc1
Mus musculus [1]
  ED50: 300 mg/kg
[2]
  LD50 at 168 h: > 800 mg/kg
Mus musculus [8]
  Activity: inactive
Mus musculus [3]
  ED50: 300 mg/kg
Mus musculus [4]
  ED50: 200 mg/kg

## C=CCNC(=O)/C(C)=C(\C)c1ccc(F)cc1
Mus musculus [1]
  ED50: 130 mg/kg
Mus musculus [5]
  ED50: 40.2 mg/kg
[2]
  LD50 at 168 h: 400 mg/kg
Mus musculus [9]
  Activity: Toxic
Mus musculus [3]
  ED50: 150 mg/kg
Mus musculus [4]
  ED50: 70 mg/kg
Mus musculus [10]
  Activity: Toxic

## C#CCNC(=O)/C(C)=C(\C)c1ccccc1
Mus musculus [1]
  ED50: 150 mg/kg
Mus musculus [5]
  ED50: 45.3 mg/kg
[2]
  LD50 at 168 h: 300 mg/kg
Mus musculus [3]
  ED50: 400 mg/kg
Mus musculus [4]
  ED50: 150 mg/kg

## C=CCNC(=O)/C(C)=C(/C)c1ccc(F)cc1
Mus musculus [1]
  ED50: 250 mg/kg
Mus musculus [11]
  MED: 800 mg/kg
[2]
  LD50 at 168 h: 400 mg/kg
Mus musculus [9]
  Activity: Toxic
Mus musculus [8]
  Activity: inactive
Mus musculus [3]
  ED50: 300 mg/kg
Mus musculus [4]
  ED50: 270 mg/kg
Mus musculus [10]
  Activity: Toxic
